Assay results published in ChEMBL document CHEMBL1137333, “Synthesis, radiosynthesis, and biological evaluation of carbon-11 labeled 2beta-carbomethoxy-3beta-(3'-((Z)-2-haloethenyl)phenyl)nortropanes: candidate radioligands for in vivo imaging of the serotonin transporter with positron emission tomography” (J Med Chem, 2006).

Columns and labels:
[1] = tested on: Cynomolgus monkey; experiment: Uptake in anesthetized cynomolgus monkey frontal after 65.0 mins; format: ADME, organism-based, Frontal cortex; conditions: in vivo
Method in brief: (§1)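 Baseline microPET scan (P4 scanner) of anesthetized cynomolgus monkeys after injection of the carbon-11 labelled nortropane tracer. Two baseline studies were run per tracer. Radioactivity was followed over time in regional brain time-activity curves.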

[2] = tested on: Cynomolgus monkey; experiment: Uptake in anesthetized cynomolgus monkey caudate after 9.5 mins; format: ADME, organism-based, Caudate nucleus; conditions: in vivo
Method in brief: (§2)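 Baseline microPET (Concorde P4) regional brain time-activity curves in anesthetized cynomolgus monkey following injection of the [11C]-labelled tracer, with radioactivity followed over the scan.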

[3] = tested on: Cynomolgus monkey; experiment: Uptake in anesthetized cynomolgus monkey pons after 95.0 mins; format: ADME, organism-based; conditions: in vivo
Method in brief: (§3)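 Baseline microPET (Concorde P4) scan in anesthetized cynomolgus monkeys after injection of the carbon-11 labeled tracer, with no chase drug. Regional brain time-activity curves were followed over the scan. Tracer radiochemical purity and specific activity were determined by analytical HPLC at the time of injection.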

[4] = tested on: Cynomolgus monkey; experiment: Uptake in anesthetized cynomolgus monkey midbrain after 27.5 mins; format: ADME, organism-based; conditions: in vivo; method in brief: as §1
[5] = tested on: Cynomolgus monkey; experiment: Uptake in anesthetized cynomolgus monkey putamen after 9.5 mins; format: ADME, organism-based; conditions: in vivo; method in brief: as §3
[6] = tested on: Cynomolgus monkey; experiment: Uptake in anesthetized cynomolgus monkey thalamus after 55.0 mins; format: ADME, organism-based; conditions: in vivo; method in brief: as §3
[7] = tested on: Cynomolgus monkey; experiment: Ratio of uptake in pons to cerebellum of anesthetized cynomolgus monkey after 85 mins; format: ADME, organism-based; conditions: in vivo
Method in brief: (§4)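 Baseline microPET (Concorde P4) in anesthetized cynomolgus monkey after injection of the [11C]-labelled tracer. Regional time-activity curves were taken, and each region's uptake was divided by cerebellum uptake (low-SERT reference) at 65, 85 and 105 min postinjection.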

[8] = tested on: Cynomolgus monkey; experiment: Uptake in anesthetized cynomolgus monkey occipital after 15.5 mins; format: ADME, organism-based, Macaca mulatta, Occipital cortex; conditions: rhesus monkey, in vivo; method in brief: as §1
[9] = tested on: Cynomolgus monkey; experiment: Uptake in anesthetized cynomolgus monkey frontal after 35.0 mins; format: ADME, organism-based, Frontal cortex; conditions: in vivo; method in brief: as §1
[10] = tested on: Cynomolgus monkey; experiment: Ratio of uptake in occipital to cerebellum of anesthetized cynomolgus monkey after 65 mins; format: ADME, organism-based; conditions: in vivo; method in brief: as §4
[11] = tested on: Cynomolgus monkey; experiment: Uptake in anesthetized cynomolgus monkey frontal after 22.5 mins; format: ADME, organism-based, Frontal cortex; conditions: in vivo, 0.375 h; method in brief: as §1
[12] = tested on: Cynomolgus monkey; experiment: Uptake in anesthetized cynomolgus monkey caudate after 0.5 mins; format: ADME, organism-based, Caudate nucleus; conditions: in vivo; method in brief: as §2
[13] = tested on: Cynomolgus monkey; experiment: Uptake in anesthetized cynomolgus monkey thalamus after 3.5 mins; format: ADME, organism-based; conditions: in vivo; method in brief: as §3
[14] = tested on: Cynomolgus monkey; experiment: Uptake in anesthetized cynomolgus monkey putamen after 12.5 mins; format: ADME, organism-based; conditions: in vivo; method in brief: as §3
[15] = tested on: Cynomolgus monkey; experiment: Uptake in anesthetized cynomolgus monkey thalamus after 65.0 mins; format: ADME, organism-based; conditions: in vivo; method in brief: as §3
[16] = tested on: Cynomolgus monkey; experiment: Uptake in anesthetized cynomolgus monkey thalamus after 9.5 mins; format: ADME, organism-based; conditions: in vivo; method in brief: as §3
[17] = tested on: Cynomolgus monkey; experiment: Uptake in anesthetized cynomolgus monkey putamen after 15.5 mins; format: ADME, organism-based; conditions: in vivo; method in brief: as §3
[18] = tested on: Cynomolgus monkey; experiment: Uptake in anesthetized cynomolgus monkey medulla after 1.5 mins; format: ADME, organism-based, Medulla of organ; conditions: in vivo, 0.025 h; method in brief: as §1
[19] = tested on: Cynomolgus monkey; experiment: Uptake in anesthetized cynomolgus monkey medulla after 35.0 mins; format: ADME, organism-based, Medulla of organ; conditions: in vivo; method in brief: as §1
[20] = tested on: Cynomolgus monkey; experiment: Uptake in anesthetized cynomolgus monkey midbrain after 6.5 mins; format: ADME, organism-based; conditions: in vivo; method in brief: as §1
[21] = tested on: Cynomolgus monkey; experiment: Uptake in anesthetized cynomolgus monkey putamen after 75.0 mins; format: ADME, organism-based; conditions: in vivo, 1.25 h; method in brief: as §3
[22] = tested on: Cynomolgus monkey; experiment: Uptake in anesthetized cynomolgus monkey putamen after 6.5 mins; format: ADME, organism-based; conditions: in vivo; method in brief: as §3
[23] = tested on: Cynomolgus monkey; experiment: Ratio of uptake in pons to cerebellum of anesthetized cynomolgus monkey after 105 mins; format: ADME, organism-based; conditions: in vivo, 1.75 h; method in brief: as §4
[24] = tested on: Cynomolgus monkey; experiment: Uptake in anesthetized cynomolgus monkey pons after 15.5 mins; format: ADME, organism-based; conditions: in vivo; method in brief: as §3
[25] = tested on: Cynomolgus monkey; experiment: Uptake in anesthetized cynomolgus monkey thalamus after 45.0 mins; format: ADME, organism-based; conditions: in vivo, 0.75 h; method in brief: as §3
[26] = tested on: Cynomolgus monkey; experiment: Uptake in anesthetized cynomolgus monkey medulla after 9.5 mins; format: ADME, organism-based, Medulla of organ; conditions: in vivo; method in brief: as §1
[27] = tested on: Cynomolgus monkey; experiment: Ratio of uptake in frontal to cerebellum of anesthetized cynomolgus monkey after 65 mins; format: ADME, organism-based; conditions: in vivo; method in brief: as §4
[28] = tested on: Cynomolgus monkey; experiment: Uptake in anesthetized cynomolgus monkey cerebellum after 115.0 mins; format: ADME, organism-based; conditions: in vivo; method in brief: as §2
[29] = tested on: Cynomolgus monkey; experiment: Uptake in anesthetized cynomolgus monkey frontal after 45.0 mins; format: ADME, organism-based, Frontal cortex; conditions: in vivo, 0.75 h; method in brief: as §1
[30] = tested on: Cynomolgus monkey; experiment: Uptake in anesthetized cynomolgus monkey pons after 27.5 mins; format: ADME, organism-based; conditions: in vivo; method in brief: as §3
[31] = tested on: Cynomolgus monkey; experiment: Uptake in anesthetized cynomolgus monkey cerebellum after 95.0 mins; format: ADME, organism-based; conditions: in vivo; method in brief: as §2
[32] = tested on: Cynomolgus monkey; experiment: Uptake in anesthetized cynomolgus monkey caudate after 2.5 mins; format: ADME, organism-based, Caudate nucleus; conditions: in vivo; method in brief: as §2
[33] = tested on: Cynomolgus monkey; experiment: Uptake in anesthetized cynomolgus monkey medulla after 22.5 mins; format: ADME, organism-based, Medulla of organ; conditions: in vivo, 0.375 h; method in brief: as §1
[34] = tested on: Cynomolgus monkey; experiment: Uptake in anesthetized cynomolgus monkey occipital after 85.0 mins; format: ADME, organism-based, Macaca mulatta, Occipital cortex; conditions: rhesus monkey, in vivo; method in brief: as §1
[35] = tested on: Cynomolgus monkey; experiment: Ratio of uptake in frontal to cerebellum of anesthetized cynomolgus monkey after 105 mins; format: ADME, organism-based; conditions: in vivo, 1.75 h; method in brief: as §4

`[11CH3]OC(=O)[C@@H]1C2CCC(C[C@@H]1c1cccc(/C=C/I)c1)N2` (stereo not given in full) was tested, and the Drug uptake [1] was 3.9, the Drug uptake [2] was 4.12 and the Drug uptake [3] was 5.84. For the same compound, the Drug uptake [4] was 7.14, the Drug uptake [5] was 5.39 and the Drug uptake [6] was 7.12. The Ratio [7] was 1.6, the Drug uptake [8] was 4.69 and the Drug uptake [9] was 4.13. It also gave a Ratio [10] of 0.9, a Drug uptake [11] of 4.03 and a Drug uptake [12] of 0.01. It also gave a Drug uptake [13] of 2.1, a Drug uptake [14] of 5.9 and a Drug uptake [15] of 6.9. The Drug uptake [16] was 5.29, the Drug uptake [17] was 6.17 and the Drug uptake [18] was 0.39. For the same compound, the Drug uptake [19] was 7.36, the Drug uptake [20] was 4.97 and the Drug uptake [21] was 6.92. For the same compound, the Drug uptake [22] was 4.68, the Ratio [23] was 1.8 and the Drug uptake [24] was 5.23. It also gave a Drug uptake [25] of 7.14, a Drug uptake [26] of 6.22 and a Ratio [27] of 1. It also gave a Drug uptake [28] of 3.05, a Drug uptake [29] of 4.13 and a Drug uptake [30] of 5.94. The Drug uptake [31] was 3.46, the Drug uptake [32] was 0.89 and the Drug uptake [33] was 6.95. It also gave a Drug uptake [34] of 4 and a Ratio [35] of 1.2.
